Measurements from different studies.
Protocols differ between the studies behind these lines.
Target: DNA-dependent protein kinase catalytic subunit (PRKDC, Homo sapiens, UniProt P78527)

`C=CC(=O)Nc1cc(Nc2nccc(Nc3cc(Cl)c(F)cc3C(C)(C)O)n2)c(OC)cc1N1CC[C@@H](N(C)C)C1` gave an inhibition of -1% (enzyme activity; inhibitor; 1 µM).
The activity vs control of `Cc1ccc(C(=O)NCc2ccsc2)cc1C#Cc1cn(C(C)C)c2ncnc(N)c12` is reported as 95% (enzyme activity; inhibitor; 1 µM).
For `Cc1ccc(NC(=O)c2ccc(C)c(C(F)(F)F)c2)cc1C#Cc1nn(C2CCC(O)CC2)c2ncnc(N)c12` (stereo not drawn), the remaining signal was 94% (cell-free assay; 10 µM).
The activity vs control of `Cc1cc(NC(=O)c2cccc3cc(-c4cccc5[nH]nc(N)c45)ccc23)ccc1F` is reported as 99% (enzyme activity; inhibitor; 0.1 µM).
With `Cc1cnc(NC2CCOCC2)nc1-n1cnc(C(=O)NC(CN)c2cc(F)cc(Cl)c2)c1` (stereo not drawn) the remaining activity was 119% (enzyme activity; inhibitor; radiometric; 1 µM).
With `CS(=O)(=O)Nc1cccc(-c2csc(NC(=O)CSc3nc4nccnc4c(=O)n3CCc3ccccc3)n2)c1` the inhibition was 12% (enzyme activity; inhibitor; 10 µM).
The remaining activity of `CC(C)(C)c1nc2c(s1)c1nc(N)ncc1c1ccc(NS(=O)(=O)c3c(F)cccc3F)c(F)c12` is reported as 94% (enzyme activity; inhibitor; radiometric; 1 µM).
The inhibition of `CNc1cc(Oc2cc(C(=O)Nc3cc(N4CCN(C)CC4)cc(C(F)(F)F)c3)ccc2C)ncn1` is reported as -44.8% (target engagement in cells; inhibitor; chemoproteomics; Huh-7; 1 µM).
`COc1cc2ncnc(Nc3ccc(Oc4ccccc4)c(C)c3C)c2cc1OC` has an inhibition of 9% (enzyme activity; inhibitor; 1 µM).
For `CC(C)(C)c1nc(-c2cccc(NS(=O)(=O)c3c(F)cccc3F)c2F)c(-c2ccnc(N)n2)s1`, the remaining activity was 92% (enzyme activity; inhibitor; radiometric; 1 µM).
`COc1cc2ncnc(Nc3ccc(Oc4ccccc4)cc3C)c2cc1OC` has an inhibition of 9% (enzyme activity; inhibitor; 1 µM).
`O=C(CSc1nc2nccnc2c(=O)n1CCc1ccccc1)Nc1nccs1` gave an inhibition of 23% (enzyme activity; inhibitor; 10 µM).
